# What was measured:
# Tumor Cell line [1] = experiment: The compound was evaluated in vitro for the log10 molecular concentration that caused 50 % of 60 human tumor cell line kills; assay type: ADME, cell-based
# Outline: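 Human tumor cell lines (leukemia, non-small-cell lung, ovarian, renal) were preincubated 24 h. Platinum complexes were then added as five 10-fold dilutions, 0.01–100 μM, for 48 h, followed by in situ fixation and staining, with solubilized stain read spectrophotometrically. Log LC50 (50% cell kill) was averaged across cell lines within one experiment.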
# Tumor Cell line [2] = experiment: Evaluated in vitro for the log10 molecular concentration that caused […] tumor growth of 60 human tumor cell lines.; assay type: functional, cell-based
# Outline: (§1)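 Cells preincubated 24 h, then exposed to the agent at five 10-fold dilutions (0.01–100 μM for the platinum complexes) for 48 h. Cells fixed in situ and stained; solubilized stain read spectrophotometrically. Panel of leukemia, non-small-cell lung, ovarian and renal lines. Log GI50 or TGI taken per cell line in one experiment, then averaged across lines.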
# Tumor Cell line [3] = experiment: Evaluated in vitro for the log10 molecular concentration that caused 50 % inhibition of tumor growth of 60 human tumor cell lines; assay type: functional, cell-based; outline: as §1
Substance,Log LC50 (Tumor Cell line [1]),TGI (Tumor Cell line [2]) [µM],GI50 (Tumor Cell line [3]) [µM]
CARBOPLATIN [listing 1 of 2 here],> -3.61,–,–
CARBOPLATIN [listing 2 of 2 here],–,214,107
CISPLATIN [listing 1 of 2 here],> -3.35,–,–
CISPLATIN [listing 2 of 2 here],–,33.9,4.47
[Bis(aminomethyl)diethylsilane]tetrachloroplatinum(IV),> -4.02,–,–
